Bioassay records deposited in PubChem by several laboratories.
CHOP inh: CHOP inhibition in unfolded protein response | hit rate 3.8% among 220,000 | CHO-K1 CHOP-promoter luciferase, tunicamycin-induced, 15-18 h | AID 2732 | inhibition, % at 10 µM;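 active = compounds that reduced the stress-induced luciferase reporter signal by more than about 70% of percent inhibition, limit read from the data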;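 also: 0% = tunicamycin plus vehicle and 100% = wells without tunicamycin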
TbMetRS inhib: blocks T. brucei methionyl-tRNA synthetase activity; inhibition, % at 11.9 µM; AID 624268; hit rate 0.4% among 360,000; purified T. brucei MetRS, ATP depletion, Kinase-Glo luminescence;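 active = inhibition above a per-plate cutoff of the control wells' mean inhibition plus 3 SD, cut at about 5.5% in these data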;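 also: 0% = DMSO wells median and 100% = median of wells with control inhibitor compound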
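assay system = parasite MetRS enzyme | timing = 15 min preincubation, 2 h reaction, all 25 °C | evaluation = percent inhibition relative to median high and low control wells | medium = HEPES buffer containing pyrophosphatase, BSA, spermine, DTT | compound = single dose, 11.9 µM final nominal, 0.9% final DMSO | detection = Kinase-Glo luminescence, ATP depletion format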
MPTP block: inhibitors of mitochondrial permeability transition pore; isolated mouse mitochondria, Ca2+ swelling absorbance, 30 min; inhibition, % at 10 µM; hit rate 1.4% among 360,000;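 active = inhibition of 50% or more, scaled per plate between neutral and stimulator controls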;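 also: 0% = DMSO wells given calcium and 100% = 1 mM EGTA wells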
EBV gp42 block: blocks Epstein-Barr virus glycoprotein 42 binding; hit rate 0.42% among 220,000; Fluorescence polarization binding assay, mP read-out; inhibition, % (tested at 21.74 µM); Q1HVG2; AID 1085; in the data active = inhibition above about 50%
Target sequence (Q1HVG2 whole entry, looked up): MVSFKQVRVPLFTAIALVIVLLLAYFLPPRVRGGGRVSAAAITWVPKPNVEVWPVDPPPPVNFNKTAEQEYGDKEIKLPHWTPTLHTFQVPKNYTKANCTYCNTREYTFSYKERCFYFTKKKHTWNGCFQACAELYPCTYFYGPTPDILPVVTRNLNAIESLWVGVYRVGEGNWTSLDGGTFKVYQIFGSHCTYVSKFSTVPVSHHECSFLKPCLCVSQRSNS
WT yeast gro inh: growth inhibition of WT yeast, mitochondrial fusion screen; AID 1362; hit rate 2.1% among 190,000; mitochondrial fusion phenotypic screen, WT strain; inhibition, % at 10 µM; in the data active = inhibition above about 58%; tested in S. cerevisiae
NR3A LBD binder: NR3A (human) ligand-binding domain modulation. NR3A LBD differential scanning fluorimetry, Tm shift; 0% = protein alone, 100% = glycine-bound protein. Tm shift relative to glycine control, % at 25 µM. hit rate 2.5% among 340,000. AID 1259313;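 active = melting temperature shift of at least 10% of the positive control shift, at one fixed dose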
An asterisk follows results filed as active; . = no result given. The list is not random: actives were taken first. Their share in the collection is about 6.4%.

SMILES	CHOP inh	TbMetRS inhib	MPTP block	EBV gp42 block	WT yeast gro inh	NR3A LBD binder
CC(Oc1cccc(Cl)c1)C(=O)Nc1ccccc1N1CCCCC1 (stereo not drawn)	.	-0.4	1.3	.	.	4.4
Cc1cc(C)nc(N2CCCC(C(=O)NCc3cccc(C(F)(F)F)c3)C2)n1 (stereo not drawn)	82.9*	-0.8	0.3	-24.8	-7.0	-0.8
Cc1ccc(-c2ccc([C@H]3[C@H]4C=CC[C@@H](C)[C@@H]4C(=O)N3Cc3ccccc3)c(F)c2)cc1	6.7	0.0	0.1	-15.9	.	12.9*
Cc1cc(S(=O)(=O)Nc2cccc([N+](=O)[O-])c2)c(C)s1	.	0.3	1.9	.	.	-0.3
CS(=O)(=O)c1ccc(C(=O)Nc2cc(-c3ccccc3)nn2-c2ccccc2)cc1	.	-0.3	0.3	.	.	-4.5
COc1ccc(/C=N/NC(=O)c2ccc(NC(=O)c3cccc([N+](=O)[O-])c3)cc2)c(OC)c1	65.3	0.4	1.0	-0.3	-9.7	18.4*
COc1ccc(NC(=O)COc2nsnc2N2CCOCC2)cc1	39.5	0.1	0.2	6.7	-15.9	-0.3
CO/N=C/c1ccc(N2CCN(C(=O)c3ccc(F)cc3)CC2)c([N+](=O)[O-])c1	36.7	0.0	8.8	-16.6	7.2	2.0
Cc1cc(F)cc(-c2cc(C(=O)NCc3ccc(C(F)(F)F)cc3)[nH]n2)c1	.	0.1	19.3	.	.	.
O=c1oc2cc(O)ccc2s1	.	0.1	0.1	.	.	1.8
COc1cc(C=C2C(=O)c3ccccc3C2=O)cc(OC)c1OC	45.9	-0.3	-2.9	95.4*	12.8	3.7
CN(C)c1ccc(NS(=O)(=O)c2cc(Cl)ccc2Cl)cc1	19.1	-0.6	0.6	10.7	-7.0	-20.4
COc1ccc(-n2c(SCC(N)=O)nnc2-c2ccco2)cc1	.	-0.4	0.4	.	.	-1.3
FC(F)Oc1ccc(-n2cc(-c3ccccc3)[n+]3c2CCCCC3)cc1	-15.2	-0.2	2.0	2.6	.	0.5
CC1CCN(c2ccccc2NC(=O)c2ccc(F)cc2)CC1	46.6	1.0	4.5	-4.0	72.4*	2.2
Cc1[nH]n(-c2ccc(Cl)cc2)c(=O)c1C=Nc1ccc(S(=O)(=O)N2CCOCC2)cc1	18.8	-0.8	1.6	-4.0	12.1	32.0*
Oc1ccc(/C=N/N(Cc2ccccc2)c2ccccc2)c(O)c1O	80.4*	-0.9	4.5	-1.8	8.5	-1.6
CCNC(=S)N/N=C/c1cc(C)n(-c2ccc(Cl)cc2)c1C	6.9	-1.2	1.8	7.8	73.4*	-2.2
CCOc1ccccc1NC(=O)CCC(=O)Nc1nnc(C2CCCCC2)s1	.	-0.3	-1.0	.	.	14.8*
COC(=O)c1cn(-c2ccccc2)nc1-c1ccc(OC)cc1	38.2	-0.1	0.7	2.1	-3.4	1.0
S=c1nc[nH]c2c1sc1nc(-c3ccccc3)c3c(c12)CCCC3	24.9	-0.3	45.9	-10.6	97.2*	12.2*
COc1ccccc1C(CC(=O)Nc1ccc(Cl)cc1)c1ccc(OC(C)C)cc1 (stereo not drawn)	42.0	0.5	25.3	-8.8	10.2	12.2*
COc1ccc(-c2[nH]nc3oc(=O)cc(C)c23)cc1	-16.6	-0.1	-0.9	7.2	-11.8	2.1
CCN(C(=O)c1cc2c(=O)[nH]c3ccc(C)cc3c2s1)c1ccc(F)cc1	-7.8	-0.6	1.6	1.9	.	-1.4
COc1ccc(/C=C(\C#N)C(=O)OCC(=O)Nc2c(C)cccc2C)cc1	75.4*	-0.3	1.7	-41.6	5.7	3.4
Cc1cc(C)c(S(=O)(=O)/N=C2/C=C(Sc3ncn[nH]3)C(=O)c3ccccc32)cc1C	108.7*	2.1	15.2	-35.6	26.4	-28.1
Cn1c(O)c(N=NC(=O)c2ccccc2O)c2ccccc21	-19.6	1.3	-1.1	-4.0	9.3	2.4
COc1ccc(-c2noc(CCCc3ccccc3)n2)cc1OC	72.2*	-0.4	0.3	-1.6	45.4	1.9
O=C(Nc1nccs1)c1cn(-c2ccccc2)nc1-c1ccccc1	70.5*	-0.7	-1.8	8.3	51.9	-2.8
